Reference: PMC2933425 (Journal of medicinal chemistry, 2010)
Where two headings read alike, the source gives them in different places. Marks after values point to notes of the source that are not given here.

Tests used:
[1] = Photophysical measurements; assay type: physicochemical; settings: for Qy(0,0) absorption fwhm / Qy(0,0) absorption λ / Qy(0,0) fluorescence fwhm / Qy(0,0) fluorescence λ: aerated methanol; for Θ f (fluorescence quantum yield) / τS (lifetime of the lowest singlet excited state): Ar-purged methanol; for τS (lifetime of the lowest singlet excited state): fluorescence detection; for Φisc (triplet-excited-state quantum yield, measured directly): Ar-purged solutions; for kic (rate constant for internal conversion of the lowest singlet excited state to the ground state): printed as (x ns)^−1, from Φisc, Φf and τS
[2] = tested on: HeLa human cervical cancer cells; assay: In vitro PDT toxicity on HeLa cells after illumination; assay type: cell-based; settings: for LD50: 24 h; for phototoxicity per unit uptake (in words) / incubation period needed to exert PDT toxicity (time-course) / LD50 (least active compounds): HeLa; for phototoxicity per unit uptake (in words): normalized to the same uptake level; for incubation period needed to exert PDT toxicity (time-course): 0.5 μM, various incubation times, 10 J/cm^2 of 732 nm light; for LD50 (least active compounds): 10 J/cm^2 of 732 nm laser
HeLa cells [3] = assay: Cellular uptake into HeLa cells; assay type: cell-based, human; settings: 24 h, highest concentration (20.5 μM)
In short: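 HeLa cells in RPMI with 10% heat-inactivated FBS, seeded at 5000/well and grown 24 h, then exposed 24 h to test compound diluted in complete medium. Cells rinsed with warm PBS, lysed in SOLVABLE 2 h at 37 °C. Lysate fluorescence read at ex 402/em 730 nm against per-compound calibration curves in SOLVABLE. Protein by BCA with BSA standards. Expressed as nmol per mg protein; three experiments.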

HeLa cells [4] = assay type: cell-based, human; settings: 1 μM bacteriochlorin, 24 h
In short: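 HeLa cells in 35 mm dishes, attached overnight, then given 1 μM test compound in complete medium for 24 h. After a PBS wash, 5 μg/mL LysoTracker green DND-26, MitoTracker green FM or ER-Tracker green was added for 30 min at 37 °C. Cells were washed again and imaged 5–10 min later by confocal microscopy: 488 nm argon excitation, probe emission 515 ± 10 nm, compound emission >580 nm, 63× water lens. Red/green overlays scored for overlap.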

[5] = tested on: HeLa human cervical cancer cells; assay: Dark toxicity on HeLa cells; settings: no light, at 10 μM
[6] = tested on: HeLa human cervical cancer cells; settings: 24 h, 10 μM
[7] = cited from earlier work
[8] = Ar-purged 2-methyltetrahydrofuran
[9] = freeze–pump–thaw degassed methanol

Row | τT (lifetime of the lowest triplet excited state) [1, 8] | SMILES | LD50 [2] | uptake level (in words) (HeLa cells [3]) | Qy(0,0) absorption fwhm [1] | Qy(0,0) absorption λ [1] | phototoxicity per unit uptake (in words) [2] | Θ f (fluorescence quantum yield) [1] | τS (lifetime of the lowest singlet excited state) [1] | Qy(0,0) fluorescence fwhm [1] | Qy(0,0) fluorescence λ [1] | further results
1 | – | CC1(C)Cc2cc3ccc(cc4nc(cc5ccc(cc1n2)[nH]5)CC4(C)C)[nH]3 [8,8,18,18-tetramethylbacteriochlorin, reference compound] | – | – | – | – | – | – | – | – | – | Φf of fluorescence standard ([1]; Ar-purged toluene, Soret and Qx excitation): 0.125
2 | – | COCCOCCOCCOCCNCc1cc(CNCCOCCOCCOCCOC)cc(-c2c3nc(cc4[nH]c(cc4-c4ccc(C)cc4)c(OC)c4nc(cc5[nH]c2cc5-c2ccc(C)cc2)C(C)(C)C4)C(C)(C)C3)c1 [Compound 1] | 500 nM | Low to intermediate uptake | 21 nm | 732 nm | – | – | – | – | – | –
3 | 159 μs | CC1(C)Cc2cc3[nH]c(cc4nc(cc5[nH]c(cc1n2)cc5-c1cc(OCCO)cc(OCCO)c1)CC4(C)C)cc3-c1cc(OCCO)cc(OCCO)c1 [Compound 3] | – | – | 19 nm | 732 nm | high values | 0.15 | 3.0 ns | 24 nm | 738 nm | –
4 | 190 μs | CC1(C)Cc2cc3[nH]c(cc4nc(cc5[nH]c(cc1n2)cc5-c1cc(O)cc(O)c1)CC4(C)C)cc3-c1cc(O)cc(O)c1 [Compound 4] | – | – | 21 nm | 732 nm | high values | 0.12 | 3.7 ns | 26 nm | 737 nm | incubation period needed to exert PDT toxicity (time-course) [2]: most rapid toxicity; overlap with endoplasmic reticulum probe (ER-Tracker) (HeLa cells [4]): high degree of localization; Φisc (triplet-excited-state quantum yield, measured directly) [1]: 0.41; kic (rate constant for internal conversion of the lowest singlet excited state to the ground state) [1]: 7.7 (ns)^−1
5 | – | CC1(C)Cc2cc3[nH]c(cc4nc(cc5[nH]c(cc1n2)cc5C#CC[N+](C)(C)C)CC4(C)C)cc3C#CC[N+](C)(C)C.[Cl-].[Cl-] [Compound 5] | – | Intermediate uptake levels | 16 nm | 749 nm | much lower values | 0.11 | 3.8 ns | 22 nm | 754 nm | LD50 (least active compounds) [2]: > 1 µM; τT (lifetime of the lowest triplet excited state) [1, 9]: 104 ^k μs; dark toxicity level [5]: ~50%
6 | 190 μs | CC1(C)Cc2cc3[nH]c(cc4nc(cc5[nH]c(cc1n2)cc5CN(CCO)CCO)CC4(C)C)cc3CN(CCO)CCO [Compound 6] | – | Intermediate uptake levels | 18 nm | 718 nm | high values | 0.095 | 3.8 ns | 23 nm | 724 nm | overlap with endoplasmic reticulum probe (ER-Tracker) (HeLa cells [4]): good overlap; dark toxicity level [6]: ~50%
7 | – | CC1(C)Cc2cc3[nH]c(cc4nc(cc5[nH]c(cc1n2)cc5C(=O)NCCN)CC4(C)C)cc3C(=O)NCCN [Compound 8] | 3000 nM | Intermediate uptake levels | 23 nm | 742 nm | much lower values | 0.13 | 4.0 ns | 25 nm | 750 nm | incubation period needed to exert PDT toxicity (time-course) [2]: longest incubation times; LD50 (least active compounds) [2]: > 1 µM; overlap with endoplasmic reticulum probe (ER-Tracker) (HeLa cells [4]): hardly any overlap; τT (lifetime of the lowest triplet excited state) [1, 9]: 77 ^k μs
8 | – | CC1(C)Cc2cc3[nH]c(cc4nc(cc5[nH]c(cc1n2)cc5C(=O)N(CCN)CCN)CC4(C)C)cc3C(=O)N(CCN)CCN [Compound 9] | 800 nM | low uptake | 19 nm | 729 nm | much lower values | 0.12 | 3.5 ns | 24 nm | 735 nm | Φisc (triplet-excited-state quantum yield, measured directly) [1]: 0.57; τT (lifetime of the lowest triplet excited state) ([1]; freeze–pump–thaw degassed ethanol): 54 ^l μs; kic (rate constant for internal conversion of the lowest singlet excited state to the ground state) [1]: 11.4 (ns)^−1
9 | – | CC1(C)Cc2cc3[nH]c(cc4nc(cc5[nH]c(cc1n2)cc5C(=O)N1CC[N+](C)(C)CC1)CC4(C)C)cc3C(=O)N1CC[N+](C)(C)CC1.[Cl-].[Cl-] [Compound 10] | – | low uptake | 21 nm | 731 nm | much lower values | 0.12 | 3.8 ns | 28 nm | 740 nm | τT (lifetime of the lowest triplet excited state) [1, 9]: 100 ^k μs
10 | 105 μs | COCCN(CCOC)C(=O)c1cc2cc3nc(cc4[nH]c(cc5nc(cc1[nH]2)CC5(C)C)cc4C(=O)N(CCOC)CCOC)CC3(C)C [Compound 12] | – | highest uptake | 20 nm | 727 nm | high values | 0.10 | 3.3 ns | 27 nm | 733 nm | –
11 | – | CC[C@H]1c2cc3[nH]c4c(c3C)C(=O)[C@H](C(=O)OC)c4c3nc(cc4[nH]c(cc(n2)[C@@H]1C)c(C(C)=O)c4C)[C@@H](C)[C@@H]3CCC(=O)OC/C=C(\C)CCC[C@H](C)CCC[C@H](C)CCCC(C)C [bacteriopheophytin a] | – | – | – | – | – | – | – | – | – | yield of the lowest triplet excited state [7]: 0.54
12 | – | C1=Cc2nc1c(-c1ccccc1)c1nc(c(-c3ccccc3)c3ccc([nH]3)c(-c3ccccc3)c3ccc([nH]3)c2-c2ccccc2)C=C1 [free base tetraphenylporphyrin, tetraphenylporphyrin] | – | – | – | – | – | – | – | – | – | Φf of fluorescence standard ([7]; in toluene ref 33): 0.090

Row | SMILES | τT (lifetime of the lowest triplet excited state) [1, 8] | LD50 [2] | uptake level (in words) (HeLa cells [3]) | Qy(0,0) absorption fwhm [1] | Qy(0,0) absorption λ [1] | phototoxicity per unit uptake (in words) [2] | Θ f (fluorescence quantum yield) [1] | τS (lifetime of the lowest singlet excited state) [1] | Qy(0,0) fluorescence fwhm [1] | Qy(0,0) fluorescence λ [1] | further results
13 | CC1(C)Cc2cc3[nH]c(cc4nc(cc5[nH]c(cc1n2)cc5C(=O)O)CC4(C)C)cc3C(=O)O [Compound 7] | 70 μs | 4000 nM | lowest uptake | 26 nm | 734 nm | – | 0.077 | 3.7 ns | 19 nm | 742 nm | LD50 (least active compounds) [2]: > 1 µM
14 | CC1(C)Cc2cc3[nH]c(cc4nc(cc5[nH]c(cc1n2)cc5C(=O)/C=C/c1cc(O)cc(O)c1)CC4(C)C)cc3C(=O)/C=C/c1cc(O)cc(O)c1 [Compound 11] | 78 μs | 200 nM | low uptake | 35 nm | 781 nm | – | 0.021 | 3.4 ns | 40 nm | 800 nm | –
